STAT1 inh: inhibitors of IFN-gamma induced STAT1 signaling | 200,000 compounds, 0.35% hits | inhibition, % at 5.5 µM | NIH 3T3 STAT1-luciferase reporter, luminescence | AID 920;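 active means inhibition above a set limit, the mean inhibition across all tested compounds plus 3 SD, cut at about 34% in these data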;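 further: 0% = IFN-gamma with DMSO and 100% = IFN-gamma with 300 µM nifuroxazide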
STAT3 act: activators of IL-6 induced STAT3 signaling; U3A cells, IL-6 STAT3-luciferase reporter, luminescence; 100% = signal with IL-6 EC80 alone; activation (% of control), % at 5.6 µM; 190,000 compounds, 0.91% hits; AID 871;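 active means activation above the screen-wide mean of compound activation plus 3 SD, cut at about 130% in these data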;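 further: 0% = background luminescence of wells with medium and substrate only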
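Material: STAT3-luciferase reporter U3A cells; Probe or stimulus: IL-6 (33 ng/mL); Incubation: compound pre-incubation 1 h before IL-6, then 6 h stimulation at 37 °C; Technique: luminescence from STAT3-driven luciferase reporter; Evaluation: % activation versus median of IL-6-stimulated wells; Controls: IL-6-only high control.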
PPC-1+TRAIL kill: kills PPC-1 cancer cells in the presence of TRAIL. PPC-1 cells + TRAIL, ATPLite viability luminescence. cell killing (% activity), % at 4 µM or 5 µM. 220,000 compounds, 0.41% hits;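 active means cell killing above 50% in the first pass at 4 µM, then a duplicate retest at 5 µM averaging 50% or more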;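 further: plate controls were cells with TRAIL plus DMSO for no effect and medium-only wells lacking cells for full effect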
STAT3 inh: STAT3 signaling inhibition; 190,000 compounds, 0.89% hits; AID 862; U3A cells, IL-6 STAT3-luciferase reporter, luminescence; host cell line lacks STAT1; inhibition, % at 5.5 µM;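 active means inhibition above the mean inhibition across all screened compounds plus 3 SD, cut at about 44% in these data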;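 further: 0% = DMSO only wells and 100% = 100 µM nifuroxazide control wells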
TRAIL sens C8: sensitizes caspase-8 expressing cells to TRAIL; inhibition (viability loss, TRAIL sensitization), % at 10 µM; NB7+C8 cells + TRAIL, ATPlite viability luminescence; 360,000 compounds, 1% hits;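 active means compounds causing at least 50% loss of cell viability in the single-dose screen, relative to plate controls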
PPC-1 tox: PPC-1 cell cytotoxicity; PPC-1 viability, ATPlite luminescence, overnight; AID 1447; 1,200 compounds, 50% hits; shares compounds with PPC-1+TRAIL kill; cytotoxicity, % at 5 µM;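 active means reconfirmed compounds whose average cytotoxicity reaches 50% or more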;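 further: 0% = DMSO-treated cells and 100% = wells holding medium but no cells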
An asterisk follows results filed as active; / = no result given. In the library only some 1.8% were active in any assay of this set; here they are far more common.

SMILES	STAT1 inh	STAT3 act	PPC-1+TRAIL kill	STAT3 inh	TRAIL sens C8	PPC-1 tox
Cc1ccnc(NC(=O)Nc2ccc3c(c2)OCO3)c1	-50	67	36	42	55*	41
CCN1C(=O)/C(=C/c2cccs2)SC1=Nc1ccc(OC)cc1	1	103	-6	5	1	/
COc1ccc(-n2nc(C(=O)NCC(=O)N(C)Cc3ccccc3)c3ccccc3c2=O)cc1OC	/	/	/	/	-5	/
Nc1nn2cc(-c3ccccc3)nc2c2ccccc12	-47	135*	47	-40	56*	51*
O=C1C(Cl)=C(NCCN2CCCCC2)C(=O)c2ccccc21	0	97	48	8	92*	46
CC1=C(C(=O)OCC2CCCO2)C(c2coc3ccc(C)cc3c2=O)C2=C(CCCC2=O)N1 (stereo not given)	2	114	-6	-11	2	/
O=[N+]([O-])c1ccc(N/N=C/c2cccc(O)c2O)c(S(=O)(=O)N2CCOCC2)c1	-17	104	16	3	22	/
CC(/C=C/c1cccc([N+](=O)[O-])c1)=N/NC(=O)c1cccnc1	-7	94	12	7	10	/
O=C1NC(Cc2ccccc2)c2nc3cc(Cl)ccc3c(=O)n2-c2ncccc21 (stereo not given)	/	/	/	/	5	/
CC(=O)N(C)C1=C(N2CCOCC2)C(=O)c2ccccc2C1=O	-2	108	24	-5	90*	27
Cc1cc(/C=N/Nc2nc(N)ncc2[N+](=O)[O-])c(C)n1-c1ccccc1F	/	/	76*	/	/	77*
NNc1nc2c(-c3ccc(F)cc3)nnn2c2ccccc12	-49	119	17	-23	18	/
Cc1ccc(NC(=O)Nc2cccs2)cc1	-19	112	15	-10	28	/
CCN(C)C1CN(Cc2cn(Cc3ccc(F)cc3)nn2)S(=O)(=O)C1 (stereo not given)	/	/	/	/	-5	/
Cc1cccc(C(=O)O/N=C(\N)c2ccc(Br)cc2)c1	-23	122	1	-25	35	/
COc1ccc(Cl)cc1N(CC(=O)Nc1ccccc1C(=O)N1CCOCC1)S(C)(=O)=O	/	/	/	/	-14	/
Clc1ccc(-c2nsc(N3CCOCC3)n2)c(Cl)c1	/	/	/	/	28	/
COc1ccccc1C1c2ccc3ccccc3c2Oc2ncn(CCN(C)C)c(=N)c21 (stereo not given)	/	/	/	/	45	/
COc1ccc(CC2(CO)CCN(S(=O)(=O)c3cccc4cccnc34)CC2)cc1	/	/	/	/	-14	/
O=c1cc(CSc2ccc(Cl)cc2)nc(-c2ccccn2)[nH]1	/	/	/	/	30	/
Cc1ccc(CSc2nc3ccncc3[nH]2)cc1	72*	21	97*	100*	93*	97*
COc1ccc(-c2[nH]c(-c3ccc(C)cc3)nc2SCC(=O)Nc2nccs2)cc1	5	104	-2	-3	17	/
CS(=O)c1nc(-c2ccc(Br)cc2)cc(-c2ccccc2)c1C#N (stereo not given)	-15	125	71*	-22	81*	73*
CCCCNC(=O)c1ccc2nc(CC)c(N(C)Cc3cccs3)n2c1	/	/	/	/	7	/
O=C(Cc1cccs1)NCc1ccco1	-6	98	1	6	-5	-5
SMILES	STAT1 inh	STAT3 act	PPC-1+TRAIL kill	STAT3 inh	TRAIL sens C8	PPC-1 tox
Cc1ccc(N=C/C(C(=O)C(F)(F)F)=C(\O)c2cccs2)cc1	54*	27	29	84*	61*	36
NC(=O)C1CCN(C(=O)CCNS(=O)(=O)c2ccccc2F)CC1	/	/	/	/	-3	/
C[C@H](NC(=O)c1ccccc1)C(=O)N1CCN(c2ccccc2)CC1	/	/	/	/	9	/
COc1cccc(C(=O)Nc2ccc3ccccc3c2)c1	/	/	/	/	48	/
CCCCCN1C=CC(=C2C(=O)c3ccccc3C2=O)C=C1	97*	9	94*	107*	96*	94*
CNc1cnc(-c2ccsc2)cn1	/	/	/	/	-12	/
Cc1nc(N)c(C#N)c(-c2cccnc2)c1-c1ccccc1	/	/	/	/	7	/
Cc1ccc(N2C(=O)Nc3ccccc3C2(O)C(=O)N2CCN(c3ccccn3)CC2)cc1C (stereo not given)	-11	113	11	-14	18	5
Clc1ccc(CSc2nc3ccncc3[nH]2)cc1	52*	37	94*	81*	92*	93*
CC(OC(=O)c1ccc2c(c1)OCCO2)C(=O)NC1CCCCC1C (stereo not given)	/	/	/	/	-10	/
CCOC(=O)c1cnn(-c2ncnc3c2cnn3Cc2ccccc2)c1N	3	87	/	18	/	/
COc1cccc(C(C)(O)c2nc(-c3ccc(F)cc3OC)cs2)c1 (stereo not given)	/	/	/	/	-10	/
C(=N\Nc1nc2ccccc2[nH]1)/c1ccccn1	93*	12	79*	111*	91*	80*
COCCNC(=O)C[C@@H]1C[C@H]2c3cc(NC(=O)Nc4ccc(F)cc4)ccc3O[C@H]2[C@H](CO)O1	/	/	/	/	2	/
C=CCNC(=O)c1ccc2c3n(nc2c1)-c1ccccc1CO3	/	/	84*	/	86*	84*
O=C(c1cc(COc2ccc3ncccc3c2)on1)N1CCCC1	/	/	/	/	25	/
COc1ccc2nc(Nc3ccccc3OC)sc2c1	-8	82	61*	26	69*	57*
O=C(c1ccc(-c2nc3ccccc3s2)s1)N1CCOCC1	77*	18	88*	98*	/	88*
O=C(c1ccc(CSc2nc3ccncc3[nH]2)cc1)N1CCCCCC1	/	/	81*	/	81*	83*
CN(C)c1ccc(/C=C2\CCCc3c2nc2ccccc2c3C(=O)O)cc1	/	/	/	/	22	/
O=C(CCCC(=O)c1ccccc1)Nc1ccc(O)cc1	/	/	/	/	-19	/
O=C(Nc1cccc(Cl)c1)Nc1cccc(C(=O)O)c1	/	/	14	/	23	/
CCOC(=O)CS(=O)(=O)c1ccccc1	-5	105	16	-3	1	/
Cc1cc(/C=C2/C(=N)N3C(=NC2=O)SN=C3S(C)(=O)=O)c(C)n1-c1ccccc1F	-15	94	68*	9	85*	70*
COc1ccc(C(O)c2nc(-c3cccc(F)c3)cs2)cc1 (stereo not given)	/	/	/	/	-2	/
SMILES	STAT1 inh	STAT3 act	PPC-1+TRAIL kill	STAT3 inh	TRAIL sens C8	PPC-1 tox
S=C(Nc1ccccc1)N1CCn2c1nc1ccccc12	-1	87	5	19	-11	/
COc1ccc(-c2nc3ccccc3s2)cc1	73*	27	60*	85*	84*	61*
COc1ccc2oc(C(=O)Nc3ccc(N4CCOCC4)cc3)c(C)c2c1	/	/	/	/	33	/
CCOC(=O)N1CCN(S(=O)(=O)c2ccc(OCC(=O)OC)cc2)CC1	1	103	-2	0	-15	3
COc1ccc(S(=O)(=O)NC(=O)C2(C)CCN2C(=O)COc2ccc(Cl)cc2)cc1OC (stereo not given)	/	/	/	/	-3	/
Cc1ccc2c(c1)N(C(=O)CCC(=O)NCCN1CCOCC1)CCO2	/	/	/	/	5	/

Screening data deposited in PubChem BioAssay by several laboratories.
